Measurements pooled from the literature.
Protocols differ between the studies behind these lines.
Target: G protein-coupled receptor kinase 4 (GRK4, Homo sapiens, UniProt P32298)

The inhibition of CN(C)C1CCN(CC#Cc2nn(C3CCCC3)c3nc(NCc4ccccc4)ncc23)C1 (centres unmarked) is reported as -6% (enzyme activity, inhibitor, FRET; 10 µM).
The remaining activity of Cc1ccc(C(=O)Nc2ccc(CN3CCN(C)CC3)c(C(F)(F)F)c2)cc1C#Cc1cnc2cccnn12 is reported as 96% (enzyme activity, inhibitor; 23.5 nM).
For O=C1Nc2ccc(Cl)cc2C1=Cc1cc(Cl)c(O)c(Cl)c1, the remaining signal was 108% (cell-free assay; 0.5 µM).
O=C(Nc1cnn(-c2csc(C(=O)NC3COC3)c2)c1)Nc1c(F)cccc1Cl gave a remaining activity of 93.6% (enzyme activity, inhibitor; 5 µM).
N#CCCc1ccc2c(c1)-c1[nH]c3ccc([N+](=O)[O-])cc3c1CC(=O)N2 has a remaining signal of 101% (cell-free assay; 0.5 µM).
For CC(C)(C)c1nc2c(s1)c1nc(N)ncc1c1ccc(NS(=O)(=O)c3c(F)cccc3F)c(F)c12, the remaining activity was 70% (enzyme activity, inhibitor, radiometric; 1 µM).
CC(=O)N1CCC(c2ccc(C(=O)NC(=N)N)cc2C(F)(F)F)CC1 gave a remaining binding of 100% (cell-free assay, competition with immobilised ligand; 1 µM).
With Nc1ncnc2occ(-c3ccc(NC(=O)Nc4cc(C(F)(F)F)ccc4F)cc3)c12 the remaining signal was 89% (cell-free assay, inhibitor; 20 µM).
With O=C(Nc1ccc(Oc2ccc(F)cc2)cc1)N1CCc2ncccc2[C@H]1c1ccc(F)cc1 the remaining binding was 93% (cell-free assay, competition with immobilised ligand; 1 µM).
With CC(C)(O)[C@H]1CC[C@H](Nc2ccc3ncc(-c4cccc(C(F)(F)F)c4)n3n2)CC1 the remaining activity was 96.5% (enzyme activity, inhibitor; 1 µM).
The remaining binding of O=c1nc(-c2ccccn2)sc2ccccc12 is reported as 100% (binding, competition with immobilised ligand; 1 µM).
With O=C1NC(=O)c2cc(Nc3ccc(F)cc3)c(Nc3ccc(F)cc3)cc21 the remaining signal was 103% (cell-free assay; 0.5 µM).
With CN(C)CC#Cc1ccc(OCCCc2sc(N3CCc4cccc(C(=O)Nc5nc6ccccc6s5)c4C3)nc2C(=O)O)c(F)c1 the remaining binding was 100% (cell-free assay, competition with immobilised ligand; 1 µM).
COc1cc2ncnc(Nc3ccc(Oc4ccccc4)c(C)c3C)c2cc1OC gave an inhibition of -4% (enzyme activity, inhibitor; 1 µM).
